Source: PubChem
CHOP UPR activ: apoptotic UPR (CHOP) activation. AID 449763. 330,000 tested, 0.34% active. CHO-CHOP luciferase reporter, luminescence; percent of tunicamycin response over DMSO baseline. activation, % at 10 µM;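 active means at 10 µM dose, activation of 40% or more, normalized to positive control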
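Test system: CHO CHOP reporter cells. Input: 500 CHO-CHOP cells per well. Medium: F12 with 10% FBS. Technique: luciferase luminescence. Measure: percent activation relative to tunicamycin control. Dosing: 10 µM compound, 0.5% DMSO. Timing: 16-18 h cell attachment, then 6 h compound exposure, 37 °C.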
VLA-4 inh: inhibition in a human VLA-4 binding assay | VLA-4 expressing cells, ligand binding flow cytometry | inhibition, % (about 7 µM as worked out from the volumes in the protocol) | 330,000 tested, 0.2% active | AID 2557; in the data active means inhibition above about 50%
B2AR ag: agonists of human beta-2 adrenergic receptor inducing internalization. P07550. Am2.2-beta2AR cells, FAP receptor internalization, flow cytometry. response, % (test concentration not listed). 340,000 tested, 0.43% active. AID 504454;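 active means response above a set limit, near 3 SD of response in nonfluorescent compounds, cut at about 42% in these data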
XBP1 UPR activ: activators of adaptive arm of unfolded protein response (XBP1). CHO-XBP1 luciferase reporter, IRE1-XBP1 UPR activation, luminescence; percent of tunicamycin response, DMSO as zero. activation, % at 20 µM. 330,000 tested, 0.33% active;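 active means versus positive control, 20 µM dose yields 30% or more activation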
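Material: CHO-XBP1 cells stably carrying IRE1-XBP1-driven luciferase reporter | Medium: F12 with 10% serum | Compound dosing: 20 µM single concentration, DMSO 1% | Incubation: Overnight seeding at 37 °C, 6 h compound treatment at 37 °C | Detection: Steady-Glo luminescence read | Read-out basis: % activation of reporter signal versus tunicamycin and DMSO controls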
CHOP inhibitor: blocks CHOP induction under ER stress | CHO-K1 CHOP-promoter luciferase, tunicamycin-induced, 15-18 h | 220,000 tested, 3.8% active | inhibition, % at 10 µM | AID 2732;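 active means compounds that reduced the stress-induced luciferase reporter signal by more than about 70% of percent inhibition, limit read from the data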
Beta2AR ag CP1: activates human beta-2 adrenergic receptor; shares compounds with B2AR ag; Am2.2-beta2AR cells, FAP surface receptor, flow cytometry; hits give low values; percent response (surface receptor), % at 10 µM; 1,100 tested, 25% active; AID 540358;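 active means surface receptor percent response at or below 58%, roughly 3 SD from nonfluorescent compounds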
FAP fluor counter: flagged in Am2.2 fluorescence counterscreen for beta-2AR agonists; calls only at 10 µM; Am2.2 cells, FAP fluorogen flow cytometry; hits give low values; 1,100 tested, under 10 active; shares compounds with B2AR ag;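 active means percent response below a set limit in fluorescence channel 1 and below 50% in channel 8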
Hits are given with their value. Many of the other results were omitted from the sample, so hits are more common in it than they were.

Cc1ccc(C(C)C)c(OCCNCc2ccccc2)c1 was read as CHOP UPR activ inactive, VLA-4 inh inactive, B2AR ag inactive and XBP1 UPR activ inactive.
`NC(=O)c1cc[n+](CC2=C(C(=O)O)N3C(=O)[C@@H](NC(=O)[C@@H](c4ccccc4)S(=O)(=O)[O-])[C@H]3SC2)cc1` gave CHOP inhibitor inactive.
O=C1CN(S(=O)(=O)c2cccc(Cl)c2Cl)c2ccccc2N1 was read as CHOP UPR activ inactive, VLA-4 inh inactive, B2AR ag 46, XBP1 UPR activ inactive, Beta2AR ag CP1 26 and FAP fluor counter inactive.
For Cc1ccnc(N(C(=O)c2cccs2)C(=O)c2cccs2)c1 the results were CHOP UPR activ inactive, VLA-4 inh inactive, B2AR ag inactive, XBP1 UPR activ inactive and CHOP inhibitor inactive.
`COc1ccc(CSc2ccc(-c3nc4ccccn4c3NCc3ccccc3)cc2OC)cc1` gave CHOP UPR activ inactive, VLA-4 inh inactive, B2AR ag 75, XBP1 UPR activ inactive, Beta2AR ag CP1 inactive and FAP fluor counter inactive.
For COc1ccc(/C=C2\SC(=S)NC2=O)cc1OS(=O)(=O)c1ccc(NC(C)=O)cc1 the results were B2AR ag inactive and CHOP inhibitor inactive.
Nc1c(C(=O)N/N=C/c2ccc(Cl)cc2)cnn1-c1ccccc1 was read as CHOP UPR activ inactive, VLA-4 inh inactive, B2AR ag inactive, XBP1 UPR activ inactive and CHOP inhibitor inactive.
Screening CC1=NN(C(N)=S)C(=O)C1N=Nc1ccc(F)cc1 (stereo not drawn) returned CHOP UPR activ inactive, B2AR ag inactive, XBP1 UPR activ inactive, Beta2AR ag CP1 49 and FAP fluor counter inactive.
`COc1ccc2c(c1OC)C(=O)N(c1ccc(OCc3ccccc3)cc1)C2=O` gave CHOP UPR activ inactive, VLA-4 inh inactive, B2AR ag inactive and XBP1 UPR activ inactive.
Screening COc1cccc(/C=N/NC(=S)Nc2cccc(S(=O)(=O)N(C)C)c2)c1 returned CHOP UPR activ inactive, VLA-4 inh inactive, B2AR ag inactive, XBP1 UPR activ inactive, CHOP inhibitor inactive, Beta2AR ag CP1 inactive and FAP fluor counter inactive.
`Cc1ccc(Nc2c(-c3ccccn3)nc3cc(C)ccn23)cc1` gave CHOP UPR activ inactive, VLA-4 inh inactive, B2AR ag 76, XBP1 UPR activ inactive, CHOP inhibitor 76, Beta2AR ag CP1 inactive and FAP fluor counter inactive.
Clc1ccccc1CN1CCc2sccc2C1 was read as CHOP UPR activ inactive, VLA-4 inh inactive, B2AR ag inactive, XBP1 UPR activ inactive, CHOP inhibitor inactive, Beta2AR ag CP1 inactive and FAP fluor counter inactive.
Brc1ccc(CN2CCN(Cc3c[nH]c4ccccc34)CC2)cc1 was read as CHOP UPR activ inactive, VLA-4 inh inactive, B2AR ag inactive and XBP1 UPR activ inactive.
For COC(=O)C1=C(C)N(Cc2ccccc2)C(=NCCc2cccnc2)N[C@H]1c1ccc(Br)cc1 the results were CHOP UPR activ inactive, VLA-4 inh inactive, B2AR ag 47, XBP1 UPR activ inactive, Beta2AR ag CP1 inactive and FAP fluor counter inactive.
COc1cc(CNCCc2ccc(S(N)(=O)=O)cc2)ccc1OCC(=O)NC1CCCCC1 was read as CHOP UPR activ inactive, VLA-4 inh inactive, B2AR ag inactive, XBP1 UPR activ inactive and CHOP inhibitor inactive.
COc1ccc2nc(NC(=O)CSc3nnc(N)s3)sc2c1 was read as CHOP UPR activ inactive, VLA-4 inh inactive, B2AR ag 75, XBP1 UPR activ inactive, CHOP inhibitor inactive, Beta2AR ag CP1 inactive and FAP fluor counter inactive.
For O=C1CN(c2ccc(F)cc2)C(=S)N1c1ccccc1 the results were CHOP UPR activ inactive, VLA-4 inh inactive, B2AR ag inactive and XBP1 UPR activ inactive.
`CCCCOc1ccc(SCCCN2CCOCC2)cc1` gave B2AR ag inactive.
For COc1ccc(S(=O)(=O)N(CCc2ccccc2)CC(=O)O)cc1 the results were CHOP UPR activ inactive, VLA-4 inh inactive, B2AR ag 51.2, XBP1 UPR activ inactive, CHOP inhibitor inactive, Beta2AR ag CP1 inactive and FAP fluor counter inactive.
For Cc1cc(OC(C)C(=O)NCCN2CCOCC2)c2c(C)cc(=O)oc2c1 (stereo not drawn) the results were CHOP UPR activ inactive, VLA-4 inh inactive, B2AR ag inactive and XBP1 UPR activ inactive.
NC(=O)CC(NC(=O)c1cccc(Br)c1)c1ccc(N2CCN(c3ccccn3)CC2)c([N+](=O)[O-])c1 (stereo not drawn) was read as CHOP UPR activ inactive, VLA-4 inh inactive, B2AR ag 96.9, XBP1 UPR activ inactive, Beta2AR ag CP1 14.2 and FAP fluor counter inactive.
CC(=O)Oc1ccc(C(=O)Nc2cccc(C(=O)c3cccc(NC(=O)c4ccc(OC(C)=O)cc4)c3)c2)cc1 was read as CHOP UPR activ inactive, VLA-4 inh inactive, B2AR ag 57, XBP1 UPR activ inactive, CHOP inhibitor inactive, Beta2AR ag CP1 inactive and FAP fluor counter inactive.
Screening CC(=O)c1cccc(NC(=O)c2cccc(N3C(=O)c4ccccc4C3=O)c2)c1 returned CHOP UPR activ inactive, VLA-4 inh inactive, B2AR ag inactive, XBP1 UPR activ inactive, Beta2AR ag CP1 inactive and FAP fluor counter inactive.
For CC1CCC(C(C)C)C(OC(=O)Cn2nnc3c(cnn3-c3ccccc3)c2=O)C1 (stereo not drawn) the results were CHOP UPR activ inactive, VLA-4 inh inactive, B2AR ag inactive, XBP1 UPR activ inactive and CHOP inhibitor inactive.
For CN1CCc2c(sc3nc(SCC(=O)N4CCCCC4)n(-c4ccccc4)c(=O)c23)C1 the results were CHOP UPR activ inactive, VLA-4 inh inactive, B2AR ag 61, XBP1 UPR activ inactive and FAP fluor counter inactive.
COc1ccc(CCC(C)Nc2ccc(F)c(F)c2)cc1 (stereo not drawn) was read as CHOP UPR activ inactive, VLA-4 inh inactive, B2AR ag inactive, XBP1 UPR activ inactive and CHOP inhibitor inactive.
`COCCn1c(=S)[nH]c2ccc(N(C)C)cc2c1=O` gave CHOP UPR activ inactive, VLA-4 inh inactive, B2AR ag 45, XBP1 UPR activ inactive, CHOP inhibitor inactive, Beta2AR ag CP1 inactive and FAP fluor counter inactive.
`COc1cc(OC)c(C(=O)NCc2cccnc2)cc1OC` gave CHOP UPR activ inactive, VLA-4 inh inactive, B2AR ag inactive, XBP1 UPR activ inactive and CHOP inhibitor inactive.
